Assay results: ChEMBL document CHEMBL1138035, “Antitumor agents. 250. Design and synthesis of new curcumin analogues as potential anti-prostate cancer agents” (J Med Chem, 2006)

Legend:
[1] = tested on: LNCaP; assay: Cytotoxicity against human LNCaP cell line; assay type: functional, cell-based
[2] = tested on: PC-3; assay: Cytotoxicity against human PC3 cell line; assay type: functional, cell-based
[3] = tested on: PC-3; assay: Inhibition of growth of human PC3 cell line at 20 ug/ml; assay type: functional
Method in brief: (§1)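 Growth assay in human prostate cancer cells (LNCaP in RPMI, PC-3 in DMEM, each with 10% fetal calf serum and antibiotics). Cells were exposed to compound for 2 days. Value is % inhibition of cell growth at 20 μg/ml. Variation between replicate experiments was ≤5%.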

[4] = target: T1, Androgen receptor (Homo sapiens) (UniProt P10275); assay: Antiandrogenic activity against human PC3 cell line transfected with wild-type AR by AR transactivation assay in presence of […] at 5 uM; assay type: functional, cell-based; conditions: PC-3
T1 sequence (whole entry): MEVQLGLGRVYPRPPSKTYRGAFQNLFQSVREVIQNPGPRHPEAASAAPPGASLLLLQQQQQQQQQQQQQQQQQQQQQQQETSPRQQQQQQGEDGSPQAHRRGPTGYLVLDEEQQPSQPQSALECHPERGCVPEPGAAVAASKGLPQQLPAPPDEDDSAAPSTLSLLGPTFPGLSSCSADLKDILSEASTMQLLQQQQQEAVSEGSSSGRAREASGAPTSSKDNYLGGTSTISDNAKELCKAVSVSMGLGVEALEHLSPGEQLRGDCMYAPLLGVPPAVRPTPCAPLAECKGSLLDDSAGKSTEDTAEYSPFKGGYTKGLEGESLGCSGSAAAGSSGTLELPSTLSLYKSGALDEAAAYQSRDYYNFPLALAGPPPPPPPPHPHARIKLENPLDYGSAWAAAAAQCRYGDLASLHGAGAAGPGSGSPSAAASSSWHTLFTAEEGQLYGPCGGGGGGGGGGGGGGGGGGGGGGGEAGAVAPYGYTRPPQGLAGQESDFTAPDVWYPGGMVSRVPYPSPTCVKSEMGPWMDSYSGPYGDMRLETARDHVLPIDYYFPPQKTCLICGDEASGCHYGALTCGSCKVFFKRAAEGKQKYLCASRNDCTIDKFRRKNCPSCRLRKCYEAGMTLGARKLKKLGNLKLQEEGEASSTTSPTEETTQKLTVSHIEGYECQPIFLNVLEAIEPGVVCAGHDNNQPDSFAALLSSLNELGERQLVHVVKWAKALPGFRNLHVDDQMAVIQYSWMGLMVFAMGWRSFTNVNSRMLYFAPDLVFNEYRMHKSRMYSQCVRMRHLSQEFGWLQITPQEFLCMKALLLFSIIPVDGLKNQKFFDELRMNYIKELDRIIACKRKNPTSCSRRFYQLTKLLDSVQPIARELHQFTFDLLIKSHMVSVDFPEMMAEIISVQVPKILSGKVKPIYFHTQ
Method in brief: (§2)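 PC-3 host cells (no functional AR), kept in DMEM with 10% fetal calf serum and antibiotics, were plated 24 h before transfection. They were transfected for 5 h (SuperFect) with wild-type AR plasmid pSG5AR, MMTV-luciferase reporter and pRL-SV40 control, then moved to DMEM with 10% charcoal-stripped serum. After 24 h, cells got 1 nM DHT plus compound for 24 h. Dual-luciferase signal was normalized to the internal control and given as % of DHT-only.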

[5] = target: T1, Androgen receptor (Homo sapiens); assay: Antiandrogenic activity against human LNCaP cell line by AR transactivation assay in presence of […] at 5 uM; assay type: functional, cell-based
Method in brief: (§3)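 LNCaP cells (endogenous mutant AR), kept in RPMI with 10% fetal calf serum and antibiotics, were plated 48 h before transfection. They were transfected for 5 h (SuperFect) with MMTV-luciferase reporter plus pRL-SV40 internal control, then moved to RPMI with 10% charcoal dextran-stripped serum. After 24 h, cells got 1 nM DHT plus compound for 24 h. Read-out was dual luciferase normalized to the internal control, as % of DHT-alone transactivation.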

[6] = target: T1, Androgen receptor (Homo sapiens); assay: Antiandrogenic activity against human LNCaP cell line by AR transactivation assay in presence of […] at 3 uM; assay type: functional, cell-based; method in brief: as §3
[7] = target: T1, Androgen receptor (Homo sapiens); assay: Antiandrogenic activity against human PC3 cell line transfected with wild-type AR by AR transactivation assay in presence of […] at 3 uM; assay type: functional, cell-based; conditions: PC-3; method in brief: as §2
[8] = tested on: LNCaP; assay: Inhibition of growth of human LNCaP cell line at 20 ug/ml; assay type: functional; method in brief: as §1
[9] = Homo sapiens, PC-3, read-out: IC50

Structure (SMILES)	IC50 [1] [µM]	IC50 [2, 9] [µM]	other results
COc1ccc(/C=C/C(=O)/C=C(O)/C=C/c2ccc(OC)c(C)c2)cc1C	7.7	> 27.4	inhibition at 20 µg/mL [3]: 44%
CCOc1ccc(/C=C/C(=O)/C=C(O)/C=C/c2ccc(OCC)c(OC)c2)cc1OC	6.5	20.3	–
CCOC(=O)CC/C(C(=O)/C=C/c1ccc(O)c(OC)c1)=C(O)\C=C\c1ccc(O)c(OC)c1	1.5	5.1	Activity [4]: 13%; Activity [5]: 4%
COc1ccc(/C=C/C(=O)C(C)C(=O)/C=C/c2ccc(OC)c(OC)c2)cc1OC	5.8	3.5	–
COc1ccc(/C=C/C(=O)/C=C(O)/C=C/c2ccc(OC)c(OC)c2OC)c(OC)c1OC	4.8	8.1	–
COc1cc(/C=C/C(O)=C/C(=O)/C=C/c2ccc(CO)o2)ccc1O	7.3	9	–
COc1ccc(/C=C/C(=O)CC(O)/C=C/c2ccc(OC)c(OC)c2)cc1OC (stereo not given)	17.7	18.4	–
COc1ccc(/C=C/C(=O)/C=C(O)/C=C/c2ccc(OC)c(O)c2)cc1O	10.9	8.6	–
COc1cc(/C=C/C(=O)/C=C(O)/C=C/c2ccc(OCC=C(C)C)c(OC)c2)ccc1OCC=C(C)C	6.1	> 19.8	inhibition at 20 µg/mL [3]: 41%
COc1ccc(/C=C/C(O)=C/C(C)=O)c(OC)c1	9.9	12.3	–
CCO/C(O)=C/C=C(C(=O)/C=C/c1ccc(OC)c(OC)c1)C(=O)/C=C/c1ccc(OC)c(OC)c1	0.2	1	Activity [4]: 40%; Activity [5]: 6%
COc1ccc(/C=C/C(=O)/C=C/c2ccc(OC)cc2OC)c(OC)c1	21.8	18.7	–
COc1ccc(CCC(=O)CC(O)CCc2ccc(OC)c(OC)c2)cc1OC (stereo not given)	10.8	–	inhibition at 20 µg/mL [3]: 33%
CCOC(=O)CC/C(C(C)=O)=C(O)\C=C\c1ccc(O)c(OC)c1	51.5	43.7	–
CCO/C(O)=C/C=C(C(=O)/C=C/c1ccc(O)c(OC)c1)C(=O)/C=C/c1ccc(O)c(OC)c1	7	11.7	–
COc1cc(/C=C/C(=O)/C(C(C)=O)=C(O)/C=C/c2ccc(O)c(OC)c2)ccc1O	8.8	23.4	–
COc1ccc(/C=C/C(O)=C/C(C)=O)c(OC)c1OC	5.8	7.8	–
COc1cc(/C=C/C(O)=C/C(=O)/C=C/c2ccc[nH]2)ccc1O	13.6	15.4	–
COc1ccc(/C=C/C(O)=C/C(=O)/C=C/c2ccc(OC)c(OC)c2)cc1O	4.8	5.5	–
COc1cc(OC)c(OC)cc1/C=C/C(=O)/C=C(O)/C=C/c1ccc(OC)c(OC)c1	8.6	8.2	–
CCO/C(O)=C/C=C(C(=O)/C=C/c1ccc(OC2CCCCO2)c(OC)c1)C(=O)/C=C/c1ccc(OC2CCCCO2)c(OC)c1 (stereo not given)	2.6	3.1	Activity [6]: 54%; Activity [7]: 46%
CCNC(=O)/C=C/C(C(=O)/C=C/c1ccc(OC)c(OC)c1)=C(O)\C=C\c1ccc(OC)c(OC)c1	0.6	1.2	–
COc1cc(/C=C/C=C/C(=O)/C=C(O)/C=C/C=C/c2ccc(O)c(OC)c2)ccc1O	4.4	10.6	–
O=C(/C=C(O)/C=C/c1ccc(CO)o1)/C=C/c1ccc(CO)o1	–	–	inhibition at 20 µg/mL [3]: 37%; inhibition at 20 µg/mL [8]: 37%

Structure (SMILES)	IC50 [1] [µM]	IC50 [2, 9] [µM]	other results
Cc1cc(/C=C/C(=O)/C=C(O)/C=C/c2ccc(O)c(C)c2)ccc1O	1.8	–	IC50 ([2]; pc-3): 4.8 µM
COc1cc(/C=C/C(=O)CC(=O)/C=C/c2ccc(O)c(OC)c2)ccc1O [CURCUMIN]	3.8	7.7	–
COc1ccc(/C=C/C(=O)C(/C=C/CO)=C(O)/C=C/c2ccc(OC)c(OC)c2)cc1OC	0.2	1.3	–
COc1cc(/C=C/C(O)=C/C(C)=O)ccc1O	6.2	8	–
COc1ccc(/C=C/C(=O)C(/C=C/C#N)=C(O)/C=C/c2ccc(OC)c(OC)c2)cc1OC	0.2	0.7	Activity [4]: 68%; Activity [5]: 42%
CCOC(=O)CC\C(C(=O)/C=C/C=C/c1ccc(O)c(OC)c1)=C(O)/C=C/C=C/c1ccc(O)c(OC)c1	3.1	6.4	–
COc1ccc(/C=C/C(=O)/C=C(O)/C=C/c2ccc(OC)cc2OC)c(OC)c1	11.8	–	inhibition at 20 µg/mL [3]: 45%
COc1ccc(/C=C/C(=O)/C=C/c2ccc(OC)c(OC)c2)cc1OC	3.4	3.8	–
COc1cc(/C=C/C(O)=C/C(=O)/C=C/c2cccs2)ccc1O	6.3	7.7	–
CCOC(=O)CC/C(C(=O)/C=C/c1ccc(OC)c(OC)c1)=C(O)\C=C\c1ccc(O)c(OC)c1	2.1	6.3	–
CCOC(=O)CCC(F)(C(=O)/C=C/c1ccc(OC2CCCCO2)c(OC)c1)C(=O)/C=C/c1ccc(OC2CCCCO2)c(OC)c1 (stereo not given)	7.3	6.3	–
COc1ccc(/C=C/C(O)=C/C(=O)/C=C/c2ccc(OC)c(OC)c2OC)cc1OC	7.7	9.1	–
COc1ccc(/C=C/C(O)=C/C(C)=O)cc1OC	6.6	7	–
COc1ccc(/C=C/C(=O)C(C)(F)C(=O)/C=C/c2ccc(OC)c(OC)c2)cc1OC	6.4	4.6	–
CCOC(=O)CCC(F)(C(=O)/C=C/c1ccc(O)c(OC)c1)C(=O)/C=C/c1ccc(O)c(OC)c1	6.3	9.8	–
CCOC(=O)CC/C(C(=O)/C=C/c1ccc(OC2CCCCO2)c(OC)c1)=C(O)\C=C\c1ccc(OC2CCCCO2)c(OC)c1 (stereo not given)	4.2	12.3	–
COc1cc(/C=C/C(=O)/C=C(O)/C=C/c2ccc(OC)c(OC)c2)ccc1O	3.3	6	–
COc1cc(/C=C/C(=O)/C=C/c2ccc(O)c(OC)c2)ccc1O	1.4	2.4	–
COc1ccc(/C=C/C(=O)/C=C(O)/C=C/c2ccc(OC)c(OC)c2)cc1OC	1.3	1.1	–
COc1cc(OC)c(OC)cc1/C=C/C(=O)/C=C(O)/C=C/c1cc(OC)c(OC)cc1OC	2.9	2.4	–
COc1cc(OC)c(OC)cc1/C=C/C(O)=C/C(C)=O	12.5	10.5	–
COc1ccc(/C=C/C(=O)NC(=O)/C=C/c2ccc(OC)c(OC)c2)cc1OC	2.2	> 10	inhibition at 20 µg/mL [3]: 36%
COc1ccc(/C=C/C(O)=C/C(C)=O)cc1O	5.3	6.1	–
